Screening data (PubChem)
KCNQ1 pot – potentiators or activators of KCNQ1 channel, primary screen, cell-based, thallium flux, high-throughput; Potassium voltage-gated channel subfamily KQT member 1 (Homo sapiens), P51787; CHO-K1 KCNQ1, thallium flux FluxOR fluorescence; hits give high values; B-score at 10 µM; 0.35% of 310,000 active; AID 2648, 2010;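 active means fluorescence ratio B-score, a plate-corrected score, at least three library SD, with initial intensity B-score within 5 SD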
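assay system = KCNQ1-transfected CHO-K1 cells | medium = assay buffer with matched DMSO | probe or stimulus = depolarizing K+/Tl+ stimulus, K2SO4 and Tl2SO4 each 12.5 mM in 5x stock | dosing = single dose | incubation = dye 90 min, compound 20 min, room temperature | detection = kinetic FluxOR fluorescence, 10 s baseline plus 110 s post-stimulus | evaluation = ratio B score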
Kir21 inh – inhibitors of mouse Kir2.1 inward-rectifier potassium channel | Inward rectifier potassium channel 2 (Mus musculus), P35561 | HEK293-Kir2.1, FluxOR thallium flux fluorescence; hits give low values | B-score at 10 µM | 0.85% of 310,000 active | AID 1672, 2009;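 active means fluorescence ratio B-score at or below minus 3 SD of library scores, with starting-brightness B-score within 2 SD, cut at about -4.2 in these data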;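 further: channel flux triggered by added potassium and thallium sulfate stimulus; B-score of peak minus minimum fluorescence over baseline after thallium stimulus; more negative B-score means stronger Kir2.1 block with less thallium influx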
KCNK9 inh-1 – KCNK9 potassium channel inhibitors, primary screen, HEK293 cells, thallium flux; B-score at 10 µM; 1.2% of 310,000 active; FluxOR thallium flux fluorescence; hits give low values; Potassium channel subfamily K member 9 (Homo sapiens), Q9NPC2;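 active means ratio B-score over 3 SD below the library mean, with starting fluorescence within 5 SD of its mean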;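 further: negative B-score means less thallium flux so channel inhibition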
KCNK3 block – human KCNK3 channel inhibitors, primary screen, CHO cells, FluxOR thallium flux, B-score; B-score at 10 µM; AID 602410, 2012; FluxOR fluorescence; hits give low values; 0.84% of 340,000 active;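 active means B-score under library mean minus 4 SD, starting fluorescence ratio at most library mean plus 5 SD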;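 further: more negative B-score means stronger inhibition of thallium flux through KCNK3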
Target sequence (O14649 whole entry, looked up): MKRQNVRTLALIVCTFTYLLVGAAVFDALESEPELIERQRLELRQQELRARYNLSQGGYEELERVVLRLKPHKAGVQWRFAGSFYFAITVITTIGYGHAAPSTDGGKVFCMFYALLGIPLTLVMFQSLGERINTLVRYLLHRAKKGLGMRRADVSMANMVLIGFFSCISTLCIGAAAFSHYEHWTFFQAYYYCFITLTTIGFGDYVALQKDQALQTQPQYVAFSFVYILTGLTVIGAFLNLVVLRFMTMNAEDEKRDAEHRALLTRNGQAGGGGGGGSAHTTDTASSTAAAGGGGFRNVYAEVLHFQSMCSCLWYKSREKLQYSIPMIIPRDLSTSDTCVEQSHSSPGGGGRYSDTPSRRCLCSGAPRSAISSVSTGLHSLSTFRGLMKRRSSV
KCNQ1 inh – inhibitors of human KCNQ1 channel, primary screen, cell-based, thallium flux, high-throughput. CHO-K1 KCNQ1, FluxOR thallium flux fluorescence; hits give high values. 1.3% of 310,000 active. Potassium voltage-gated channel subfamily KQT member 1 (Homo sapiens), P51787. B-score at 10 µM;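 active means compounds whose thallium flux B-score, printed positive for inhibition, exceeds three library SD while starting fluorescence stays within three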;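 further: channel opened by potassium depolarization with thallium stimulus after 20 min compound exposure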
hERG rescue – hERG rescue from dofetilide block, primary screen, cell-based, CHO-hERG, FluxOR thallium flux, dofetilide IC70; Voltage-gated inwardly rectifying potassium channel KCNH2 (Homo sapiens), Q12809; dofetilide IC70 present; activation (rescue from dofetilide block), less the hit threshold, % at 10 µM; 0.51% of 310,000 active; AID 1511, 2009;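 active means activation above the mean of controls blocked by dofetilide plus 5 SD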;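 further: thallium influx through hERG after potassium depolarization seen as dye fluorescence rise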
hERG ctr – hERG channel inhibition, counter-screen for Kir2.1 inhibitor project, cell-based, thallium flux | 20% of 320 active | shares compounds with Kir21 inh | inhibition, % at 10 µM | hERG-expressing cells;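 further: host cells are CHO cells stably expressing hERG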
KCNK9 inh-2 – KCNK9 channel inhibition, selectivity assay for Kir2.1 inhibitor project, cell-based. AID 2329, 2010. shares compounds with Kir21 inh. inhibition, % at 10 µM. KCNK9-expressing cells, ion flux inhibition. 5% of 320 active
Kir2-1 patch inh – mouse Kir2.1 channel blockers, Kir2.1 inhibitor project, cell-based, secondary, automated electrophysiology; shares compounds with Kir21 inh; Kir2.1 cells, automated patch-clamp current inhibition; inhibition, % at 25 µM; 71% of 320 active; AID 463252, 2010
* = called active by the depositor; i = inactive; x = no result shown. Sampled rows, rich in hits. Any-hit rate of the full collection: about 3.7%. Unless noted, how the calls were made is not given here.

SMILES | KCNQ1 pot | Kir21 inh | KCNK9 inh-1 | KCNK3 block | KCNQ1 inh | hERG rescue | others
Cc1cc([N+](=O)[O-])c(Cl)cc1NC(=O)C(C)C | i | -0.99 | i | i | i | -4
O=C1Nc2ccc(Br)cc2C(c2ccccc2Cl)=NC1O (centres undefined) | i | -1.1 | i | i | i | -6
O=P(N1CCCCCC1)(N1CCCCCC1)N1CC1 | x | x | x | i | x | x
CCOC(=O)CN1C(=O)C2(C(C#N)=C(N)Oc3ccccc32)C(C(=O)OC)=C1C (centres undefined) | i | -0.08 | i | i | i | -11
CCCCn1c(=O)c(C(=O)NC(C)c2ccccc2)c(O)c2ccccc21 (centres undefined) | i | -0.75 | i | i | 6* | 0
Cc1ccccc1NC(=O)c1cc(-c2ccccc2)n(CCCN2CCOCC2)c1C | i | 1.5 | i | i | i | -8
O=C1NC(=O)N(c2ccc3c(c2)OCO3)C(=O)/C1=C/c1ccc(N2CCCCC2)o1 | i | -4.3* | -7.7* | i | 6* | -19
O=C1CCN(C(=O)Cc2ccccc2[N+](=O)[O-])CC1 | i | 0.22 | i | i | i | -4
N#CC(C#N)=Cc1ccc(-c2ccccc2)o1 | i | -1.3 | i | x | 7* | -22
CC(C)c1ccc(NC(=O)N2C[C@H]3C[C@@H](C2)c2cccc(=O)n2C3)cc1 | i | -1.1 | i | i | i | -7
CC1=C(O)C(=O)C=C2C1=CC=C1C2(C)CCC2(C)C3CC(C)(C(=O)O)CCC3(C)CCC12C (centres undefined) | x | x | x | i | x | x
Fc1ccc(CCNCc2ccc(Cl)c(Cl)c2)cc1 | i | -6.2* | i | i | i | -8
Cc1ccc(-c2cc(-c3ccc(C)cc3)[n+](-c3ccc(C(=O)[O-])cc3)c(-c3ccc(C)cc3)c2)cc1 | i | -8.2* | i | i | 8* | -47
COc1cc(C)c(CNCCc2c[nH]c3ccccc23)cc1C | i | -6.9* | i | i | i | -8 | hERG ctr=i;KCNK9 inh-2=i;Kir2-1 patch inh=9.0%*
O=P(Nc1cccc(Cl)c1)(Oc1ccccc1)Oc1ccccc1 | i | -0.01 | -7.6* | i | 6* | -49
COC(=O)C1=C(c2cccc(C#N)c2)C[C@@H]2CC[C@H]1N2C(=O)NCCCOC(C)C | x | x | x | i | x | x
O=C1NC(=O)C(=Cc2ccc(-c3ccccc3[N+](=O)[O-])o2)C(=O)N1 | i | 0.33 | i | i | i | 1
O=C1CC(=O)N(c2cccc(C(F)(F)F)c2)C(=O)N1 | i | -0.62 | i | i | i | -1
CCCCn1c(=O)c(C=Nc2cc([N+](=O)[O-])ccc2OC)c(O)n(CCCCl)c1=O | i | 0.75 | i | i | i | -4
Cc1nc(Cl)sc1C(=O)Nc1ccc2ccccc2c1 | i | 2.3 | i | i | i | -7
CN1CCN(c2cc(N3CCCC3)c([N+](=O)[O-])cc2F)CC1 | 9* | -1.1 | i | i | i | -12
COc1ccc(NP(=O)(Oc2ccccc2OC)Oc2ccccc2OC)cc1 | i | -1.3 | i | i | i | -13
O=C1CN=C(c2ccccc2)c2c(sc3c2CCCC3)N1 | i | 0.74 | i | i | i | -1
O=C1NC(=O)C(=Cc2ccc(-c3cc(Cl)ccc3[N+](=O)[O-])o2)C(=O)N1 | i | -0.33 | i | i | i | 24*
O=[N+]([O-])c1ccc(N2CCCCCC2)c2nonc12 | i | -9 | i | i | i | -21
SMILES | KCNQ1 pot | Kir21 inh | KCNK9 inh-1 | KCNK3 block | KCNQ1 inh | hERG rescue | others
CCOC(=O)c1c(NS(=O)(=O)c2ccccc2)n(CCCOC)c2nc3ccccc3nc12 | i | -0.69 | i | i | i | 8.4*
COc1ccc(CNCCc2c[nH]c3ccccc23)c(OC)c1C | i | -8.4* | i | i | i | -7 | hERG ctr=i;KCNK9 inh-2=i;Kir2-1 patch inh=4.1%*
CC(C)n1c(O)c(C2c3cc(Cl)ccc3Oc3[nH]c(=O)n(C(C)C)c(=O)c32)c(=O)[nH]c1=O (centres undefined) | i | -4.3* | i | i | i | -24
C[n+]1c(-c2ccccc2)cc(-c2ccc(O)cc2)cc1-c1ccccc1 | i | -0.46 | i | i | i | -23
C[C@H]1CCCC(=O)CCC/C=C/c2cc(O)cc(O)c2C(=O)O1 | i | -4.4* | i | i | i | -14
CC12CCC(=O)C=C1CCC1C2CCC2(C)C(O)CCC12 (centres undefined) | x | x | x | i | x | x
Cc1ccc(C(C)C)c(OCC#CCN2CCCC2)c1 | i | -4.2* | i | i | i | -14
COc1ccc(CN2CCCC(C(=O)c3sccc3C)C2)cc1O (centres undefined) | i | -6.2* | i | i | i | 1 | hERG ctr=i;KCNK9 inh-2=i;Kir2-1 patch inh=i
COc1cccc(C(=O)C2CN(C)CC2c2ccc(Cl)cc2)c1 (centres undefined) | i | -7.1* | i | i | i | -15 | hERG ctr=46%*;KCNK9 inh-2=i;Kir2-1 patch inh=25%*
COC(=O)C1=C(c2ccc(Cl)c(C(F)(F)F)c2)C[C@@H]2CC[C@H]1N2C(=O)NCCOc1ccccc1Cl | x | x | x | i | x | x
CN1C(=O)/C(=C\c2ccc(Br)s2)C(=O)NC1=S | i | -0.55 | i | i | i | 15*
CC(NCc1ccc(Cl)c(Cl)c1)C(O)c1ccccc1 (centres undefined) | i | -4.6* | i | i | i | -6
CC12CCC(=O)C=C1CC(N1CC1)C1C2CCC2(C)C(O)CCC12 (centres undefined) | x | x | x | i | x | x
COc1ccc(CNCCc2ccc3c(c2)OCO3)cc1Br | i | -12* | i | i | i | -7 | hERG ctr=46%*;KCNK9 inh-2=i;Kir2-1 patch inh=82%*
O=C1NC(=O)N(c2cccc(Cl)c2)C(=O)/C1=C\c1ccc(Sc2nc3ccccc3[nH]2)o1 | i | -4.8* | i | i | i | -10
CC/C(=C\C=C\[C@@H]1C=C[C@@H]2CCC[C@H]2[C@@H]1C(=O)c1ccc[nH]1)[C@@H]1O[C@@H]([C@@H](C)C(=O)O)CC[C@@H]1C | 38* | -0.5 | i | x | i | 74*
COc1ccc(CCNC2CCCCCC2)cc1 | i | -0.58 | i | i | i | -9
